Shown are actives, neighbours in structure and some others; about 4% of the full set was active somewhere.
OX1R antag-1: antagonists of human orexin 1 receptor; CHO/OX1R cells, Fluo-8 calcium fluorescence, orexin A; inhibition, % at 5 µM; 330,000 tested, 0.43% active;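 active = inhibition above its plate's threshold, mean inhibition of all tested compounds on the plate plus 3 SD, cut at about 37% in these data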;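 also: 0% = orexin A challenge wells and 100% = SB-334867-A antagonist wells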
OX1R antag-2: blocks the human orexin 1 receptor; OX1R-expressing cells, FRET antagonist read-out; inhibition, % at 6.6 µM; 330,000 tested, 1.8% active; AID 485270; in the data active = inhibition mostly above about 38%, no sharp cut-off; inactive = mostly below about 40%;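 also: 0% = agonist challenge alone and 100% = reference antagonist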
TAAR1 antagonist: human TAAR1 antagonism; 360,000 tested, 1.5% active; inhibition, % at 3 µM; Q96RJ0; AID 624466; CHO RD-HGA16 TAAR1, Fluo-8 calcium fluorescence, antagonist;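 active = inhibition above a per-plate cutoff, the mean inhibition of test compounds on that plate plus 3 SD, cut at about 49% in these data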;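 also: 0% = DMSO plus EC80 beta-PEA response and 100% = DMSO alone without agonist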
Target sequence (Q96RJ0 whole entry, looked up): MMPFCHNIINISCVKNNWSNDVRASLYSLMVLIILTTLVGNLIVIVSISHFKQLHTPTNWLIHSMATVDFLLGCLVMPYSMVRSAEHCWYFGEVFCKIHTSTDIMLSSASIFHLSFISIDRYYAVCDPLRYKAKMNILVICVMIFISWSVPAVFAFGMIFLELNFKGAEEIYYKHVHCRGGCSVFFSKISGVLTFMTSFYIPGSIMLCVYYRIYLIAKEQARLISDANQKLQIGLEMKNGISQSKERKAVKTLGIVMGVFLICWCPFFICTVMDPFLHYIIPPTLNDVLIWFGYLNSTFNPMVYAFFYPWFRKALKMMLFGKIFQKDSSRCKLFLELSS
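Test system – hTAAR1-expressing CHO RD-HGA16 cells, Gα16-coupled · Reagent – β-PEA at EC80 concentration, post-compound challenge · Compound dosing – 3 µM, single point · Timing – 140 s kinetic read after compound, 140 s after agonist · Detection – Fluo-8 intracellular calcium dye fluorescence, real-time kinetic reads · Control set – DMSO and EC80 PEA controls · Repeats – n of 1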
TAAR1 agonist: human TAAR1 agonism | CHO RD-HGA16 TAAR1, Fluo-8 calcium fluorescence; vehicle wells 0%, saturating PEA agonist 100% | activation, % at 3 µM | 360,000 tested, 0.99% active | Q96RJ0;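 active = activation above the mean activation of all test compounds in the run plus 3 SD, cut at about 38% in these data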
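System: CHO-derived RD-HGA16 cells with stable Gα16 and human TAAR1 / Times: 17-24 h plating, Fluo-8 75 min 37 °C, 30 min RT / Technique: calcium-sensitive Fluo-8 signal, excitation 470-495, emission 515-575 nm / Measure: % activation relative to PEA EC100 response / Benchmarks: DMSO and PEA EC100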
CHO parental Ca: counter-screen: ATP calcium response change in parental CHO cells. parental CHO-K1, ATP-induced calcium, Fluo-8 fluorescence. inhibition, % at 5.6 µM. 330,000 tested, 0.63% active;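 active = inhibition above that plate's mean sample inhibition plus 3 SD, cut at about 26% in these data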;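 also: 0% = ATP-challenged DMSO wells and 100% = DMSO wells without ATP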
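Material: parental CHO cells / Compound: single nominal dose of 5.6 µM per compound / Signal: Fluo-8 fluorescence / Replicates: singlicate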
Starred values were filed as active, the others as inactive; . = not tested or not shown.

SMILES	OX1R antag-1	OX1R antag-2	TAAR1 antagonist	TAAR1 agonist	CHO parental Ca
CC1(C(=O)Nc2ccccc2)CCN1C(=O)C1(c2ccccc2)CC1 (stereo not given)	.	.	0	2	.
CC(C)(C)CN1CCNC[C@H]1Cc1cccc2ccccc12	-24	24	16	5	-14
Cc1[nH]c2ccccc2c1C(=O)C(=O)NCCCc1ccccc1	3	26	9	6	-12
O=C(Nc1cccc(F)c1)C1CCCN(S(=O)(=O)c2cccc3cccnc23)C1 (stereo not given)	-17	47	-15	12	-22
CC1(C(=O)NS(=O)(=O)c2ccc(Cl)cc2)CCN1C(=O)Cc1ccc(Cl)cc1Cl (stereo not given)	.	.	-6	0	.
CSc1nnc2c3cc(F)ccc3n(C)c2n1	-19	19	-4	-2	2
COP(=O)(OC)c1nc(-c2ccccc2)oc1N1CCOCC1	-22	18	-8	1	-4
CC(=O)NCCc1nc2ccccc2n1CCc1ccccc1	.	.	5	3	.
Cc1ccc(-c2csc(NC(=O)c3c(C)noc3C)n2)cc1C	24	32*	-3	8	2
CCN1CCN(c2ccc(S(=O)(=O)N3CCCCC3)cc2NC(=O)Cc2ccc(Cl)c(Cl)c2)CC1	45	19	.	.	74*
O=C(NCc1nnnn1-c1ccc(F)cc1)C(=O)c1c[nH]c2ccccc12	.	.	38	18	.
O=C(Nc1cccc2ccccc12)/C(=C\c1cccc([N+](=O)[O-])c1)NC(=O)c1cccs1	19	56*	36	5	-8
COc1ccc(OC2C(=O)N(Cc3ccc4c(c3)OCO4)C2c2sccc2C)cc1 (stereo not given)	28	16	50*	3	12
CC(C)Cn1cnc2c(c(-c3ccccc3)c(-c3ccccc3)n2Cc2ccco2)c1=N	-18	-2	-8	42*	-28
CCN(CC)CCn1c2ccccc2c2nc3ccccc3nc21	-2	67*	-4	1	-11
O=P(CCCCCCCCCP(=O)(c1ccccc1)c1ccccc1)(c1ccccc1)c1ccccc1	86*	26	90*	33	100*
Cc1nc2sccn2c(=O)c1S(=O)(=O)Nc1ccc(N2CCN(S(C)(=O)=O)CC2)cc1	-5	11	60*	21	7
CCc1nonc1NC(=O)c1oc2ccc(F)cc2c1C	1	20	-6	-4	20
CCCCC#Cc1ccc(C(=O)NNC(=O)Nc2ccccc2)o1	-19	5	8	11	35*
O=c1[nH]c2ccc(NC(=S)NCCc3ccccc3)cc2[nH]1	1	10	29	41*	-8
CNc1ccccc1C(C)(C)c1cc(-c2cccc(OC)c2)no1	13	14	26	11	41*
O=C(Nc1cc(Cl)cc(Cl)c1)Nc1cnccn1	30	39	-22	8	36*
COc1ccc(C(=O)CC2(O)C(=O)N(CN3CCOCC3)c3ccc(Br)cc32)cc1 (stereo not given)	.	.	-3	4	.
Cc1csc(NC(=O)c2cc3c(s2)-c2ccccc2OC3)n1	10	69*	17	1	0
COCc1ccc(CN2CCC(C(=O)Nc3cccc(-c4cccc(Cl)c4)c3)CC2)o1	74*	12	21	18	61*
SMILES	OX1R antag-1	OX1R antag-2	TAAR1 antagonist	TAAR1 agonist	CHO parental Ca
O=C(COc1ccccc1)Nc1cccc(-c2ccc(N3CCOCC3)nn2)c1	-35	7	49*	10	-4
CC(=O)Nc1ccc(NC(=O)C(C)OC(=O)CSc2ccc(Br)cc2C)cc1 (stereo not given)	-24	12	-14	5	-30
O=C1OC(N2CCN(C(=O)C3CCCO3)CC2)c2ccccc21 (stereo not given)	7	-8	-11	15	7
CC(=NNc1nc2ccccc2s1)c1ncccn1	.	.	74*	49*	.
COc1ccccc1-n1cc([C@@H]2C[C@H]3CN(c4ccccc4)C(=O)[C@]34CCCN24)cn1	1	18	-12	11	-7
Cc1cc(S(=O)(=O)N2CCCOC2CNC(=O)C(=O)NCCc2ccco2)ccc1F (stereo not given)	11	61*	-12	0	-18
CC(=O)c1cccc(Nc2ncnc3ccc(Br)cc23)c1	-13	74*	8	3	-27
Cc1cccc(NC(=O)CSc2ccc3nnc(-c4cccnc4)n3n2)c1	-7	27	-12	2	-4
CC(=O)c1ccc(NC2=C(N3CCOCC3)C(=O)c3ccccc3C2=O)cc1	-11	22	-13	15	-11
O=P(c1ccccc1)(c1ccccc1)C(O)c1ccc(Br)cc1 (stereo not given)	-6	21	2	8	-9
CC(C)C1=CC2C3C(C(C(C)C)=CC(=O)[C@@]3(C)O)C1C(=O)C2(C)O (stereo not given in full)	.	.	-9	2	.
CC(C)CCNc1nc(N)c([N+](=O)[O-])c(NCC2CCCO2)n1 (stereo not given)	-47	34	-8	39*	-29
CCc1nnc(N/N=C/c2c(Cl)cccc2Cl)n1N	-14	45*	3	9	-4
CC(NC(=O)c1ccc(N(C)C)c([N+](=O)[O-])c1)c1ccc(-n2ccnc2)cc1 (stereo not given)	-16	29	2	12	-18
Cn1c(C(=O)OCC(=O)NCc2cccs2)cc2sccc21	-29	21	-4	25	0
CCO[C@@H]1OC(C(=O)N2CCN(Cc3ccccc3)CC2)=C[C@H](c2ccc(C(F)(F)F)cc2)[C@H]1CCCO	-27	17	34	6	-11
COc1ccc(CCNCc2csc3nc4ccccc4n23)cc1OC	29	53*	15	4	27
O=[N+]([O-])c1ccc(O)c(/C=N/n2cnc3ccccc32)c1	19	48*	12	21	-8
CC(OC(=O)c1cc(S(=O)(=O)N(C)c2ccccc2)ccc1Cl)C(=O)Nc1ccc2c(c1)OCCO2 (stereo not given)	-16	46*	12	4	-5
COCCN(Cc1ccccc1)C(=O)Cc1ccc(OC)c(S(=O)(=O)N2CCOCC2)c1	-28	23	-22	2	-16
CCCCOCCCNc1ncnc2c1[nH]c1ccccc12	8	52*	31	10	43*
CCOc1cccc2sc(N(CCCN(C)C)C(=O)c3ccc(S(=O)(=O)N(CC)Cc4ccccc4)cc3)nc12	-16	22	55*	28	0
Cc1ccc(S(=O)(=O)Nc2cccc(C(=O)NCC(c3ccc(F)cc3)N3CCOCC3)c2)cc1 (stereo not given)	15	36*	4	13	-17
COC(=O)Oc1ccc(/C=N/NC(=O)CSCc2ccccc2Br)cc1OC	17	46	36	11	-1

Screening results: PubChem, The Scripps Research Institute Molecular Screening Center
